Consider eight compounds from ChEMBL document CHEMBL1137839, “Potent antitumor N-mustard derivatives of 9-anilinoacridine, synthesis and antitumor evaluation” (Bioorg Med Chem Lett, 2004).

In one data set the test system is HCT-116. Briefly: Concentration required for growth inhibition of human HCT116 colon tumor cell line […] was determined. It is filed as functional, cell-based.
A short description of data set [1]: Average tumor size of human mammary carcinoma (MX-1) xenograft in mice on 17th day of administration (dose = 1-2 mg/kg). It is filed as organism-based. The note with it: mouse, in vivo. The essentials: (§1)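 Human MX-1 breast carcinoma xenografts in nude mice (n = 3) with tumors established on Day 0. Dosing was iv, 1–2 mg/kg Q3D × 7, beginning D11 at tumor size 80–120 mm3. Tumor size was tracked in mm3, and mice were sacrificed when tumors exceeded 3500 mm3.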
For orientation: A xenograft is tissue or cells of one species grown in another, often human tumour cells in immunodeficient mice.

For a further data set, the system named is CCRF-CEM. Briefly: Concentration required for growth inhibition of human lymphoblastic leukemic cell line (CCRF-CEM) was determined. It counts as functional, cell-based. The essentials:
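Leukemic CCRF-CEM cells and their vinblastine-resistant (CCRF-CEM/VBL) and taxol-resistant (CCRF-CEM/taxol) sublines were incubated for 72 h. Growth inhibition was read by XTT assay and expressed as IC50. For the resistant sublines, fold resistance was calculated relative to the parent CCRF-CEM IC50.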

Data set [2] concerns Mus musculus. Kind of data set: Average change in body weight of mice bearing human mammary carcinoma (MX-1) xenograft on 14th day of administration (dose = 1-2 mg/kg). It is filed as functional. The essentials: (§2)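 Nude mice (n = 3) bearing human MX-1 mammary carcinoma xenografts (Day 0). Intravenous treatment started on D11, when tumors were 80–120 mm3, at 1–2 mg/kg on a Q3D × 7 schedule. Body weight was taken as total body weight minus tumor weight. Animals with excessive tumor burden (>3500 mm3) were sacrificed.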

Data set [3] has as its system Mus musculus. Kind of data set: Average change in body weight of mice bearing human mammary carcinoma (MX-1) xenograft on 23th day of administration (dose = 1-2 mg/kg). It is filed as functional. The essentials: as §2
In data set [4] the test system is Mus musculus. Kind of data set: Average change in body weight of mice bearing human mammary carcinoma (MX-1) xenograft on 20th day of administration (dose = 1-2 mg/kg). It counts as functional. The essentials: as §2
A short description of data set [5]: Concentration required for growth inhibition of taxol resistant human lymphoblastic leukemic cell line (CCRF-CEM/taxol) was determined. It counts as functional, cell-based. The essentials: (§3)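 Drug-resistant human lymphoblastic leukemia sublines (vinblastine-resistant CCRF-CEM/VBL; taxol-resistant CCRF-CEM/taxol). Growth inhibition measured by XTT assay after 72 h incubation, reported as IC50.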

For data set [6], the system named is Mus musculus. Briefly: Average change in body weight of mice bearing human mammary carcinoma (MX-1) xenograft on 26th day of administration (dose = 1-2 mg/kg). It is filed as functional. The essentials:
as §2

Data set [7] concerns Mus musculus. Briefly: Average change in body weight of mice bearing human mammary carcinoma (MX-1) xenograft on 17th day of administration (dose = 1-2 mg/kg). It is filed as functional. The essentials: as §2
Data set [8] is described as follows: Average tumor size of human mammary carcinoma (MX-1) xenograft in mice on 23th day of administration (dose = 1-2 mg/kg). It is filed as organism-based. The note with it: mouse, in vivo. The essentials:
as §1

Data set [9] can be described thus: Concentration required for growth inhibition of vinblastine resistant human lymphoblastic leukemic cell line (CCRF-CEM/VBL) was determined. It counts as functional, cell-based. The essentials: as §3
The nature of data set [10]: Average tumor size of human mammary carcinoma (MX-1) xenograft in mice on 20th day of administration (dose = 1-2 mg/kg). It counts as organism-based. The note with it: mouse, in vivo. The essentials:
as §1

The next data set concerns A549. Briefly: Concentration required for growth inhibition of […] was determined. The conditions noted are these: Homo sapiens. It is filed as functional, cell-based.

As usually defined, the IC50 is the concentration at which inhibition is half-maximal. Higher therefore signals weaker potency. For the compound `OCc1cc(Nc2c3ccccc3nc3ccccc23)cc(OCCN(CCCl)CCCl)c1`, the concentration for half-maximal inhibition (IC50) in the data set on HCT-116 is 5.5 nM; in the data set with CCRF-CEM, 7 nM; in [5] it was 30 nM; in data set [9] it was 7.5 nM; in the data set on A549 it was 5.6 nM. Also, the results for the T/C in data set [1], in data set [8] and in data set [10] were 0.37, 0.14 and 0.17, respectively. Also, the Weight in the data set with Mus musculus [2] is 1.2 g; in the data set with Mus musculus [3], -3 g; in the data set with Mus musculus [4], -3 g; in the data set on Mus musculus [6], -3.9 g; with Mus musculus [7], -1.4 g.

As to `ClCCN(CCCl)CCOc1cccc(Nc2c3ccccc3nc3ccccc23)c1`, in the data set with CCRF-CEM, the 50% inhibitory concentration (IC50) is 90 nM.

For the compound `ClCCN(CCCl)CCOc1ccc(Nc2c3ccccc3nc3ccccc23)cc1`, the IC50 in the data set with CCRF-CEM worked out at 20 nM; in [5], 60 nM; in [9], 60 nM.

For `Cc1cccc2c(Nc3ccc(OCCN(CCCl)CCCl)cc3)c3cccc(C(=O)NCCN(C)C)c3nc12`, it took 770 nM to reach half-maximal inhibition in the data set with CCRF-CEM (IC50).

For `Nc1cc(CO)cc(Nc2c3ccccc3nc3ccccc23)c1`, the IC50 is 750 nM with CCRF-CEM, 600 nM in [5], 1600 nM in data set [9] and 47 nM with A549.

`Cc1cccc2c(Nc3cccc(OCCN(CCCl)CCCl)c3)c3cccc(C(=O)NCCN(C)C)c3nc12` gave an IC50 with CCRF-CEM of 3 nM.

Turning to `CC(=O)O[C@H]1C(=O)[C@@]2(C)[C@H]([C@H](OC(=O)c3ccccc3)[C@]3(O)C[C@H](OC(=O)[C@H](O)[C@@H](NC(=O)c4ccccc4)c4ccccc4)C(C)=C1C3(C)C)[C@]1(OC(C)=O)CO[C@@H]1C[C@@H]2O` [PACLITAXEL], the IC50 in the data set on HCT-116 was 2.6 nM; with CCRF-CEM it was 1.5 nM; in [5], 140 nM; in data set [9] it was 1620 nM; in the data set on A549, 2.9 nM.

Take `CC[C@]1(O)C[C@@H]2CN(CCc3c([nH]c4ccccc34)[C@@](C(=O)OC)(c3cc4c(cc3OC)N(C)[C@H]3[C@@](O)(C(=O)OC)[C@H](OC(C)=O)[C@]5(CC)C=CCN6CC[C@]43[C@@H]65)C2)C1` [VINBLASTINE]: the IC50 in the data set on HCT-116 amounted to 8.7 nM; in the data set with CCRF-CEM, 1.2 nM; in [5], 29 nM; in [9], 540 nM; in the data set on A549 it was 9.9 nM.
